Published values collected from several papers.
Each line is one published result; the experiments were not run side by side.
Target: Mitogen-activated protein kinase 12 (MAPK12, Homo sapiens, UniProt P53778)
Sequence (P53778 1-367, as in one of the studies): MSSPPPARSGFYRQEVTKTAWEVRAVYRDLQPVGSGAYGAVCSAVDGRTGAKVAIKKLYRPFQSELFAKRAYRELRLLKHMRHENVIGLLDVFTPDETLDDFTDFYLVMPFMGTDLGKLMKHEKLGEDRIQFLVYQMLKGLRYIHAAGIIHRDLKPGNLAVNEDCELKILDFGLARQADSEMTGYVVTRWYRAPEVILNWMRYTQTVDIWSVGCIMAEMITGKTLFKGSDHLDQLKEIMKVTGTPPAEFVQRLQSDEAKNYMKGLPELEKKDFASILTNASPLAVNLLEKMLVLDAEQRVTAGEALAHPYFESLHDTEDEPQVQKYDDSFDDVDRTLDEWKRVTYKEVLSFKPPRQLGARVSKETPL

CN(C)c1nccc(-c2cnc3ncccn23)n1
remaining binding (binding; 1 µM): 90%

COc1cnc(Nc2cccc(S(N)(=O)=O)c2)nc1N1CCN(c2ccccc2)C(=O)C1
remaining binding (binding, competition with immobilised ligand; 1 µM): 100%

O=C(NCCCN1CCOCC1)c1ccc(Nc2ncc(Cl)c(-c3ccc(Cl)s3)n2)cc1
remaining binding (binding, competition with immobilised ligand; 1 µM): 100%

CN(c1ccnc(CNc2nc(Nc3ccc4c(c3)CC(=O)N4)ncc2C(F)(F)F)n1)S(C)(=O)=O
remaining binding (cell-free assay, competition with immobilised ligand; 1 µM): 58%

Nc1ncc2c(n1)-c1c([nH]c3ccc(C#CC4CC4)cc13)CCCC2
remaining binding (binding, competition with immobilised ligand; 1 µM): 98%

O=C(Nc1cccnn1)N1CC(C/C=C/c2cncc(Oc3ccc(C(F)(F)F)cn3)n2)C1
remaining binding (cell-free assay, competition with immobilised ligand; 1 µM): 100%

C[C@@H]1CCN(c2nccc(-c3cnn4ncccc34)n2)C1
remaining binding (binding; 1 µM): 47%

Cc1cnc(Nc2ccc(C(=O)N3CCC(N4CCCC4)CC3)cc2)nc1-c1cc2ccccc2s1
remaining binding (binding, competition with immobilised ligand; 1 µM): 81%

COc1ccnn2ncc(-c3ccnc(N(C)C)n3)c12
remaining binding (binding; 1 µM): 100%

O=C(Nc1cnc(Oc2ccc(F)cc2)nc1)N1CCc2ncccc2[C@@H]1c1ccc(F)cc1
remaining binding (cell-free assay, competition with immobilised ligand; 1 µM): 96%

CNC(=O)[C@@H]1CC[C@@H](n2c(-c3ccc4cnccc4c3)nc3ccc(C(=O)NCc4cccc(C(N)=O)c4)cc32)C1
remaining binding (binding, competition with immobilised ligand; 1 µM): 100%

CC1=C(C#N)C(c2ccc3c(c2)c(NC(=O)c2ccccc2C)nn3C)C(C#N)=C(C)N1
remaining binding (cell-free assay, competition with immobilised ligand; 1 µM): 68%

N[C@H]1CCN(c2nccc(-c3cnn4ncccc34)n2)C1
remaining binding (binding; 1 µM): 86%

O=C(c1ccc(Nc2ncc(Cl)c(-c3ccc(Cl)s3)n2)cc1)N1CCC(N2CCCC2)CC1
remaining binding (binding, competition with immobilised ligand; 1 µM): 100%

c1cncc(-c2cccc(Nc3nccc(NC4CCCCC4)n3)c2)c1
remaining binding (binding, competition with immobilised ligand; 10 µM): 84%

Cc1cc(Nc2nccc(C)n2)cc(-c2cnc([C@@]3(O)CC[C@H](C(=O)O)C(C)(C)C3)s2)c1
remaining binding (binding, competition with immobilised ligand; 1 µM): 31.2%

CN(C)c1ncc(F)c(-c2cnn3ncccc23)n1
remaining binding (binding; 1 µM): 100%

O=C(Nc1c[nH]nc1C(=O)NC1CCNCC1)c1cc(F)cc(F)c1
remaining binding (binding, competition with immobilised ligand; 1 µM): 100%

Cn1cc(Cl)c2c(Oc3c(F)cc(Nc4cc(Cl)nc(N)n4)cc3F)ccnc21
remaining binding (cell-free assay, competition with immobilised ligand; 0.1 µM): 100%

CN(c1nccc(-c2cnn3ncccc23)n1)C1CC1
remaining binding (binding; 1 µM): 100%

COc1ncc2cc3ccccc3nc2c1C#N
remaining binding (cell-free assay, competition with immobilised ligand; 5 µM): 96%
